According to ChEMBL document CHEMBL4411278, “Discovery of potent and selective inhibitors of the Escherichia coli M1-aminopeptidase via multicomponent solid-phase synthesis of tetrazole-peptidomimetics” (Eur J Med Chem, 2019):
The source made the active and inactive calls. The calls are words filed in the database; no cut-off is given here.

What was measured:
Escherichia coli [1] = assay: Reversible inhibition of recombinant Escherichia coli M1 aminopeptidase using Leu-pNA as substrate preincubated for 15 mins followed by substrate addition
Summary of the method: (§1)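 Recombinant ePepN (partially purified by ion exchange) or porcine kidney cortex microsomal APN was pre-incubated 15 min at 25°C with inhibitor in DMSO (final ≤2% v/v), then 75 μM Leu-pNA (~1 KMapp) was added. Buffer was 50 mM Tris-HCl pH 8.0. A405 was read every 15 s for 3 min. Doses were double serial dilutions over 0.781–100 μM, and IC50 came from a logistic fit of residual activity (vi/v0); at least triplicate.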

[2] = (§2) Inhibition of recombinant Escherichia coli M1 aminopeptidase using Leu-pNA as substrate preincubated for 15 mins followed by substrate addition; summary of the method: as §1
Escherichia coli [3] = assay: as §2; summary of the method: as §1
[4] = Haemolytic activity in human erythrocytes assessed as induction of hemolysis at 100 uM after 20 hrs relative to control; type: cell-based, Erythrocyte; settings: read-out: Activity
Summary of the method: (§3)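 Fresh human red blood cells were washed and resuspended in 145 mM NaCl, 10 mM Tris-HCl pH 7.4, adjusted so full lysis with Na2CO3 gives A540 ≈0.7. Cells were incubated with compounds for 3, 6 or 20 h, with untreated and 1% DMSO controls. Supernatant haemoglobin was measured after centrifugation.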

Erythrocyte [5] = assay: Haemolytic activity in human erythrocytes assessed as induction of hemolysis after 3 hrs; type: cell-based; summary of the method: as §3
[6] = Inhibition of M1 aminopeptidase in porcine kidney cortex microsomes using Leu-pNA as substrate preincubated for 15 mins followed by substrate addition; design: species or system Sus scrofa
[7] = Cytotoxicity against mouse P3X63Ag assessed as reduction in cell viability at 50 uM after 20 hrs by MTT assay relative to control
Summary of the method: (§4)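 P3X63Ag murine myeloma cells were grown in DMEM-F12 with 10% FCS at 37°C, 5% CO2. For the assay they were plated in serum-free DMEM-F12 and exposed to compounds for 3, 6 or 20 h. After a PBS wash, cells got MTT for 3 h and crystals were dissolved in DMSO. Absorbance was read at 450 nm (620 nm reference), and viability calculated as 100×At/Ac versus untreated cells.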

[8] = Cytotoxicity against mouse P3X63Ag assessed as reduction in cell viability after 6 hrs by MTT assay; summary of the method: as §4
[9] = Cytotoxicity against mouse P3X63Ag assessed as reduction in cell viability at 50 uM after 3 hrs by MTT assay relative to control; summary of the method: as §4
Escherichia coli [10] = assay: Growth inhibition of Escherichia coli BL21 up to 100 uM after 3 to 20 hrs by spectrophotometric analysis; type: functional, organism-based
Summary of the method: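 E. coli BL21 was inoculated at 1% from an overnight culture into LB. Compounds were added at eight concentrations (0.781–100 μM) from DMSO serial dilutions, with DMSO and 200 μg/mL ampicillin controls; four replicates. Plates were held at 37°C and raised to 42°C at 6 h. A595 was read at 0, 3, 6 and 20 h and normalized to the DMSO control (100% growth).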

[11] = Cytotoxicity against mouse P3X63Ag assessed as reduction in cell viability after 3 hrs by MTT assay; summary of the method: as §4
Erythrocyte [12] = assay: Haemolytic activity in human erythrocytes assessed as induction of hemolysis after 20 hrs; type: cell-based; summary of the method: as §3
[13] = Cytotoxicity against mouse P3X63Ag assessed as reduction in cell viability after 20 hrs by MTT assay; summary of the method: as §4
Erythrocyte [14] = assay: Haemolytic activity in human erythrocytes assessed as induction of hemolysis after 6 hrs; type: cell-based; summary of the method: as §3
[15] = Selectivity index, ratio of IC50 for M1 aminopeptidase in porcine kidney cortex microsomes to IC50 for recombinant Escherichia coli M1 aminopeptidase
[16] = Cytotoxicity against mouse P3X63Ag assessed as reduction in cell viability at 50 uM after 6 hrs by MTT assay relative to control; summary of the method: as §4
Escherichia coli [17] = assay: Reversible inhibition of recombinant Escherichia coli M1 aminopeptidase using Leu-pNA as substrate preincubated for 45 mins followed by substrate addition; settings: in the assay text read “15 mins” for “45 mins”
Summary of the method: (§5)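 The time to reach inhibition equilibrium was tested by pre-incubating recombinant ePepN with inhibitor for 5, 10, 15, 30 or 45 min at 25°C. Residual activity was then measured on 75 μM Leu-pNA in 50 mM Tris-HCl pH 8.0, reading A405 continuously against a DMSO control.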

Escherichia coli [18] = assay: Noncompetitive inhibition of recombinant Escherichia coli M1 aminopeptidase assessed as Km for substrate at 6.25 uM using Leu-pNA as substrate preincubated for 15 mins followed by substrate addition by Lineweaver-Burk double reciprocal plot analysis (reference value: 120 umol/L)
Escherichia coli [19] = assay: Noncompetitive inhibition of recombinant Escherichia coli M1 aminopeptidase assessed as Km for substrate at 3.125 uM using Leu-pNA as substrate preincubated for 15 mins followed by substrate addition by Lineweaver-Burk double reciprocal plot analysis (reference value: 120 umol/L)
Escherichia coli [20] = assay: Noncompetitive inhibition of recombinant Escherichia coli M1 aminopeptidase assessed as Vmax for substrate at 6.25 uM using Leu-pNA as substrate preincubated for 15 mins followed by substrate addition by Lineweaver-Burk double reciprocal plot analysis (reference value: 125 10^-3OD/min)
Escherichia coli [21] = assay: Noncompetitive inhibition of recombinant Escherichia coli M1 aminopeptidase assessed as Km for substrate at 1.56 uM using Leu-pNA as substrate preincubated for 15 mins followed by substrate addition by Lineweaver-Burk double reciprocal plot analysis (reference value: 120 umol/L)
Escherichia coli [22] = assay: Noncompetitive inhibition of recombinant Escherichia coli M1 aminopeptidase assessed as Vmax for substrate at 3.125 uM using Leu-pNA as substrate preincubated for 15 mins followed by substrate addition by Lineweaver-Burk double reciprocal plot analysis (reference value: 125 10^-3OD/min)
[23] = (§6) Inhibition of recombinant Escherichia coli M1 aminopeptidase using Leu-pNA as substrate preincubated for 45 mins followed by substrate addition; settings: in the assay text read “15 mins” for “45 mins”; summary of the method: as §5
Escherichia coli [24] = assay: as §6; summary of the method: as §5
Escherichia coli [25] = assay: Noncompetitive inhibition of recombinant Escherichia coli M1 aminopeptidase assessed as Vmax for substrate at 1.56 uM using Leu-pNA as substrate preincubated for 15 mins followed by substrate addition by Lineweaver-Burk double reciprocal plot analysis (reference value: 125 10^-3OD/min)

Row | Compound | inhibition (Escherichia coli [1]) | IC50 [2] [µM] | inhibition (Escherichia coli [3]) | also measured
1 | O=C(O)[C@H](Cc1c[nH]c2ccccc12)NC(c1ncc[nH]1)c1nnnn1C1CCCCC1 (stereo not given in full) | Active | 48 | Dose-dependent effect | –
2 | O=C(O)[C@H](Cc1c[nH]c2ccccc12)NCc1nnnn1C1CCCCC1 | Active | 110 | Dose-dependent effect | –
3 | O=C(O)[C@H](Cc1c[nH]c2ccccc12)NC(c1ncc[nH]1)c1nnnn1Cc1ccccc1 (stereo not given in full) | Active | 25 | Dose-dependent effect | –
4 | CC(C)[C@H](NC(c1cccnc1)c1nnnn1C1CCCCC1)C(=O)O (stereo not given in full) | Active | 27 | Dose-dependent effect | –
5 | O=C(O)[C@H](Cc1ccccc1)NC(c1ccco1)c1nnnn1Cc1ccccc1 (stereo not given in full) | Active | 17 | Dose-dependent effect | –
6 | O=C(O)[C@H](Cc1ccc(OCc2ccccc2)cc1)NCc1nnnn1C1CCCCC1 | Active | 44 | Dose-dependent effect | –
7 | O=C(O)[C@H](Cc1ccccc1)NC(c1ccco1)c1nnnn1C1CCCCC1 (stereo not given in full) | Active | 41 | Dose-dependent effect | –
8 | O=C(O)[C@H](Cc1c[nH]c2ccccc12)NC(c1ccco1)c1nnnn1C1CCCCC1 (stereo not given in full) | Active | 2.2 | Dose-dependent effect | hemolysis at 20 h, 100 µM [4]: 40%; HC20 (Erythrocyte [5]): 80 µM; IC50 [6]: 2000 µM; Activity [7]: <= 50%; IC50 [8]: > 100 µM; Activity [9]: <= 60%; growth inhibition (GI) (Escherichia coli [10]): inactive; IC50 [11]: > 100 µM; HC20 (Erythrocyte [12]): 55 µM; IC50 [13]: 100 µM; HC20 (Erythrocyte [14]): 70 µM; Ratio IC50 [15]: 909; Activity [16]: <= 50%
9 | CC(C)[C@H](NCc1nnnn1Cc1ccccc1)C(=O)O | Active | 47 | Dose-dependent effect | –
10 | COc1ccc(C(N[C@H](C(=O)O)C(C)C)c2nnnn2Cc2ccccc2)cc1 (stereo not given in full) | – | > 1000 | – | growth inhibition (GI) (Escherichia coli [10]): inactive
11 | O=C(O)[C@H](Cc1c[nH]c2ccccc12)NC(c1cccnc1)c1nnnn1C1CCCCC1 (stereo not given in full) | Active | 22 | Dose-dependent effect | –
12 | COc1ccc(C(N[C@@H](Cc2c[nH]c3ccccc23)C(=O)O)c2nnnn2C2CCCCC2)cc1 (stereo not given in full) | Active | 630 | Dose-dependent effect | –
13 | COc1ccc(C(N[C@H](C(=O)O)C(C)C)c2nnnn2CCCc2ccccc2)cc1 (stereo not given in full) | Active | 160 | Dose-dependent effect | –
14 | COc1ccc(C(N[C@@H](Cc2c[nH]c3ccccc23)C(=O)O)c2nnnn2Cc2ccccc2)cc1 (stereo not given in full) | Active | 7.2 | Dose-dependent effect | –
15 | O=C(O)[C@H](Cc1c[nH]c2ccccc12)NC(c1ccco1)c1nnnn1Cc1ccccc1 (stereo not given in full) | – | – | – | hemolysis at 20 h, 100 µM [4]: 15%; HC20 (Erythrocyte [5]): > 100 µM; inhibition (Escherichia coli [17]): Active; Km (Escherichia coli [18]): 61.4 µM; Km (Escherichia coli [19]): 69.3 µM; IC50 [6]: 6100 µM; Vmax (Escherichia coli [20]): 23.3 mOD/min; IC50 [8]: > 100 µM; growth inhibition (GI) (Escherichia coli [10]): inactive; Km (Escherichia coli [21]): 71.3 µM; Vmax (Escherichia coli [22]): 34.5 mOD/min; IC50 [23]: 0.26 µM; inhibition (Escherichia coli [24]): Dose-dependent effect; IC50 [11]: > 100 µM; HC20 (Erythrocyte [12]): > 100 µM; IC50 [13]: > 100 µM; HC20 (Erythrocyte [14]): > 100 µM; Vmax (Escherichia coli [25]): 45.5 mOD/min; Ratio IC50 [15]: 23500
16 | CC(C)[C@H](NC(c1ncc[nH]1)c1nnnn1Cc1ccccc1)C(=O)O (stereo not given in full) | Active | 71 | Dose-dependent effect | –
17 | CC(C)C[C@H](NC(=O)[C@@H](O)[C@H](N)Cc1ccccc1)C(=O)O [UBENIMEX] | – | 7 | – | growth inhibition (GI) (Escherichia coli [10]): inactive
18 | COc1ccc(C(N[C@H](C(=O)O)C(C)C)c2nnnn2C2CCCCC2)cc1 (stereo not given in full) | Active | 90 | Dose-dependent effect | –
19 | CC(C)[C@H](NCc1nnnn1CCCc1ccccc1)C(=O)O | Active | 170 | Dose-dependent effect | –
20 | CC(C)[C@H](NC(c1ncc[nH]1)c1nnnn1CCCc1ccccc1)C(=O)O (stereo not given in full) | Active | 470 | Dose-dependent effect | –
21 | CC(C)[C@H](NC(c1ncc[nH]1)c1nnnn1C1CCCCC1)C(=O)O (stereo not given in full) | Active | 127 | Dose-dependent effect | –
